Rows were chosen to be rich in hits. Some 1.6% of all compounds tested hit in one or more screens of this group.
NR1D1 modulator – modulators of human Rev-erb alpha DNA binding; Rev-erbα–FITC-DNA binding, fluorescence polarization, 90 min; activity, % at 10 µM; 0.79% of 370,000 active;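 active = activity above about 14%, limit read from the data; passing the limit was not always enough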;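 also: 0% = DMSO wells with 35 nM protein and 100% = DMSO wells with 750 nM protein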
Target sequence (P20393 whole entry, looked up): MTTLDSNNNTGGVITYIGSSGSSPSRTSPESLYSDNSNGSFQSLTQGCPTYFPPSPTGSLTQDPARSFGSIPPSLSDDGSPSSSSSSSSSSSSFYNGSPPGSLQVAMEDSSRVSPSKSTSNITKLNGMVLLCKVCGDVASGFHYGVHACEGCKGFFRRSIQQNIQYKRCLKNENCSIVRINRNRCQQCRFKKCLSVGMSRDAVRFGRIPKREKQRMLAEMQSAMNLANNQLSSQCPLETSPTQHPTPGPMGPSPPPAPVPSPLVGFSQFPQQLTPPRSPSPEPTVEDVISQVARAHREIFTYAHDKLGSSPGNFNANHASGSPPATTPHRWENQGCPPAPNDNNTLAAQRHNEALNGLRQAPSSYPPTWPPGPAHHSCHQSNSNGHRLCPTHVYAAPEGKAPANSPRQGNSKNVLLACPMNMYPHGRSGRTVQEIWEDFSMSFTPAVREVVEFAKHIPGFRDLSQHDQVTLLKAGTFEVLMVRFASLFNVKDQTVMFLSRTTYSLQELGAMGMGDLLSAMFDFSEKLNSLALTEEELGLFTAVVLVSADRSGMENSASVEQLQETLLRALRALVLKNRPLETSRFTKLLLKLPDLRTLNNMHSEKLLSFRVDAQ
PKA-R2B act – activates the human PKA-R2B holoenzyme complex; 0.079% of 340,000 active; activation, % at 11.4 µM; PKA-R2B holoenzyme dissociation, Cy5-IP20 fluorescence polarization; R2B truncated from residue 108, S112A mutant; 0% DMSO only, 100% 113 µM cGMP; P22694+P31323;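 active = activation above a cutoff set at the mean over all compounds plus 3 SD, cut at about 18% in these data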;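 also: higher means more holoenzyme dissociation and a rise in polarization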
PKA-R1A activ – activates the PKA-R1A holoenzyme complex; P00514+P68181; PKA-R1A dissociation, Cy5-IP20 fluorescence polarization; scaled: DMSO 0%, 113 µM cGMP 100%; activation, % at 11.4 µM; 0.083% of 340,000 active; AID 504707;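 active = percent activation above the mean of all tested compounds plus 3 SD, cut at about 19% in these data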;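 also: higher means more PKAc released from R1A so a rise in polarization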
NR2E3 ag-1 – human photoreceptor-specific nuclear receptor agonism; CHO-S Gal4-NCOR/VP16-NR2E3 two-hybrid, luciferase; 0.35% of 360,000 active; Q9Y5X4; inhibition of corepressor binding, % at 3.98 µM; AID 602229;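 active = inhibition above the mean of all tested compounds plus 3 SD, cut at about 70% in these data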;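 also: 0% = DMSO with NR2E3 transfected cells and 100% = cells lacking NR2E3 construct; higher means lower luciferase signal from less NR2E3 corepressor binding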
PG9 Ab binder – PG9 antibody binding by small molecule. inhibition, % at 6.7 µM. 0.43% of 360,000 active. TR-FRET gp120-PG9 antibody binding; in the data active = inhibition above about 8.5%
NR2E3 ag-2 – activates human photoreceptor nuclear receptor NR2E3; Q9Y5X4; GST-NR2E3/biotin-RetCOR TR-FRET, 1536-well; inhibition of corepressor binding, % at 4.78 µM; 0.12% of 320,000 active;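 active = percent inhibition above the cutoff of mean plus 3 SD of all tested compounds, set per screening campaign, cut at about 20% in these data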;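 also: 0% = DMSO wells and 100% = biotin wells as full block of FRET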
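system = GST-tagged NR2E3 plus biotinylated RetCOR corepressor | input = 1.35 nM GST-NR2E3 | also added = 7 nM biotin-RetCOR | schedule = 5 h incubation at 4 °C | measured by = TR-FRET with europium anti-GST and streptavidin-D2, 340 nm excitation | read-out = percent loss of FRET ratio relative to control wells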
Rev-erbA confirm – confirmation of modulators of human Rev-erb alpha DNA binding; Rev-erb alpha FITC-DNA binding, fluorescence polarization, 90 min; shares compounds with NR1D1 modulator; 61% of 3,000 active; activation, % at 25 µM; AID 1259319;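 active = activation at or above a set limit, or at least 3 SD above the negative control mean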;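 also: 0% = 35 nM protein with DMSO and 100% = 750 nM protein high control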
RORg DNA counter – RORgamma DNA-binding activity, dose-response counter-screen; shares compounds with NR1D1 modulator; purified RORgamma protein-FITC-DNA binding, fluorescence polarization; 8% of 910 active; IC50, µM;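 active = Compounds whose fitted half-maximal concentration for disrupting protein-DNA binding is below 10 micromolar; the record names Rev-erb in its text, so the target is in doubt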
Starred values were filed as active, the others as inactive; nt = no result given.

SMILES | NR1D1 modulator | PKA-R2B act | PKA-R1A activ | NR2E3 ag-1 | PG9 Ab binder | NR2E3 ag-2 | Rev-erbA confirm | others
Cc1ccccc1N1CCN(C(=O)COc2cc(=O)n(C)c3ccccc23)CC1 | -1 | nt | nt | nt | nt | nt | nt
O=C(CN1C(=O)NC(Cc2ccccc2)C1=O)Nc1ccc(F)cc1 (configuration not stated) | -1 | -5 | -8 | -9 | -1 | -4 | nt
Cc1noc(C)c1NC(=O)Nc1ccc2c(c1)C(=O)N([C@@H](C)CO)C[C@@H](C)[C@H](CN(C)S(=O)(=O)c1ccc(F)cc1)OCCCC[C@H](C)O2 | -4 | nt | nt | nt | nt | nt | nt
CCCC1(c2ccccc2)NC(=O)N(CC(=O)Nc2sc(-c3ccccc3)cc2C(=O)OCC)C1=O (configuration not stated) | 56* | -7 | 0 | -51 | -1 | 2 | 50* | RORg DNA counter=>40
Cc1ccc2nc(NCCc3ccc(Cl)cc3)c3nncn3c2c1 | 28* | -1 | -14 | -8 | -2 | -3 | 8
CN(Cc1ccco1)C(=O)c1cccc(S(=O)(=O)N2CCN(Cc3ccccc3)CC2)c1 | -1 | -11 | -1 | -6 | -2 | nt | nt
COc1ccc(-c2nc(N)ncc2Oc2ccccc2Br)c(O)c1 | 104* | -2 | -6 | -50 | -1 | 2 | 81* | RORg DNA counter=>40
CC[C@H](CCC(=O)N(c1ccccc1)c1ccccc1)C1CC1 | -2 | nt | nt | nt | nt | nt | nt
O=C(CSc1nc2ccccc2nc1N1CCCCC1)N1CCN(S(=O)(=O)c2cc(Cl)ccc2Cl)CC1 | 28* | nt | nt | nt | nt | nt | 30* | RORg DNA counter=>40
COc1ccc(N/C=C(\C=C\C#N)S(=O)(=O)c2ccccc2)cc1 | 22* | 1 | -4 | -14 | 1 | 1 | 3
N=C(SC1CC(=O)N(c2ccc(F)cc2)C1=O)N1N=C(c2ccccc2)CC1c1ccccc1 (configuration not stated) | 19* | -13 | -9 | 8 | 0 | -3 | 0
C=C1CC2C3C=C(C)C4=CC(=O)CC[C@]4(C)C3CC[C@]2(C)[C@@]1(OC(C)=O)C(C)=O (some centres not stated) | 1 | nt | nt | nt | nt | nt | nt
O=C(CCn1nnc(-c2cccs2)n1)N1CCOCC1 | -4 | nt | nt | nt | nt | nt | nt
COc1cc(/C=C2/SC(=S)N(CC(=O)O)C2=O)ccc1OC(=O)c1ccco1 | 25* | -4 | -1 | -27 | -3 | 7 | 2
CCOC(=O)c1c(NC(=O)CSc2nc3ccccc3o2)sc(C(C)=O)c1C | 12 | -8 | 6 | -26 | -10 | -2 | nt
COc1ccc(C(C)=O)cc1CSc1nc2ccccc2c(=O)n1-c1ccccc1 | 36* | -4 | 2 | -3 | 4 | -3 | 36* | RORg DNA counter=>40
COc1ccc(CNC(=O)CN2C(=O)C3CCCN3c3ncc(Cl)cc32)cc1 (configuration not stated) | 43* | -2 | -9 | -6 | 2 | 1 | 36*
O=C(Cn1sc2ccccc2c1=O)NC12CC3CC(CC(C3)C1)C2 | nt | -5 | -2 | -18 | nt | 4 | nt
Cc1cccc(N(Cc2cc3cc(C)ccc3[nH]c2=O)C(=O)c2cccs2)c1 | 15 | -1 | -5 | -39 | 1 | 3 | nt
CN(C(=O)COC(=O)c1cc(-c2ccc(Cl)s2)nc2ccccc12)C1CCS(=O)(=O)C1 (configuration not stated) | 51* | -5 | 10 | 1 | -1 | -2 | 13
CC1CCN(Cc2cc(=O)oc3ccc(C(C)C)cc23)CC1 | 22* | -1 | -9 | -12 | 1 | 1 | 33* | RORg DNA counter=>40
CO[C@H]([C@H](C)/C=C/N(C)C=O)[C@@H](C)C(=O)CC[C@H](C)[C@H](O)[C@H](C)[C@H]1OC(=O)/C=C/C(C)=C/C[C@H](O)C[C@@H]2C=CC[C@@H](C[C@H](OC)[C@@H](C)[C@@H](OC)C[C@@H](OC)[C@@H]1C)O2 | -2 | nt | nt | nt | nt | nt | nt
COc1ccc(-n2c(SCC(=O)NC3CCCCC3)nc3ccsc3c2=O)cc1 | 49* | 2 | -1 | 0 | 1 | -2 | 33* | RORg DNA counter=>40
CCOC(=O)/C=C1/SCC(=O)N1CCOc1cccc(Br)c1 | 24* | 1 | -2 | 4 | -2 | nt | 12*
COc1cccc(-c2nc3sc4c(c3c(=O)[nH]2)CCCCC4)c1 | 26* | -5 | -11 | -32 | -1 | -2 | 2
O=C(Cn1c(=O)c(=O)n(Cc2ccccc2)c2ccc(Cl)cc21)Nc1cccc(F)c1 | 44* | 0 | -7 | -38 | 5 | 3 | 24*

Assay outcomes: PubChem, several laboratories
